Screens from PubChem BioAssay.
CHRM5 PAM: human M5 muscarinic receptor positive allosteric modulators, primary screen, CHO-K1 cells, Fluo-8 calcium fluorescence; Muscarinic acetylcholine receptor M5 (Homo sapiens), P08912; CHO-K1 hM5, ACh EC20 PAM; 0% = ACh EC20, 100% = ACh EC100; activation, % at 3 µM; 360,000 compounds, 0.3% hits; AID 624038, 2012;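 active = activation above the run cutoff, the mean activation of all test compounds plus 3 SD, cut at about 18% in these data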
Target sequence (P08912 whole entry, looked up): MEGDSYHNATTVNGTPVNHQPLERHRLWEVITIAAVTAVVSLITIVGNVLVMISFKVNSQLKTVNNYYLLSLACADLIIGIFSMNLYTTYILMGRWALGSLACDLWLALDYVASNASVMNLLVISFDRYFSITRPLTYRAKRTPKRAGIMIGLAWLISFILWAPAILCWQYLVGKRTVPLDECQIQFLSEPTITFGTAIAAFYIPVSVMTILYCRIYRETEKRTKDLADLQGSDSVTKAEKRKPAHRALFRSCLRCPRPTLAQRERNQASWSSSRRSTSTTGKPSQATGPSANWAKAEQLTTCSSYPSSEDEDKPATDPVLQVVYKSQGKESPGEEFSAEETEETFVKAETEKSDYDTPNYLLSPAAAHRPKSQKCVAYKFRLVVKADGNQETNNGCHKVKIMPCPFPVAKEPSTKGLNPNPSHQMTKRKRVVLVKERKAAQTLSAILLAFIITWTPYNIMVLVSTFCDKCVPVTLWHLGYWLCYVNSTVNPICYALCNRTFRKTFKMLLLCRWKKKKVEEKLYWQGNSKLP
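Test system: CHO-K1 hM5 cells / Doses: single-point, 3 µM nominal / Times: Post-acetylcholine fluorescence recording 140 s / Technique: Fluo-8 calcium fluorescence / Measure: Max/basal fluorescence ratio as % of EC20–EC100 ACh window / Benchmarks: low control EC20 acetylcholine (0%), high control EC100 acetylcholine (100%) / Replicates: one well per compound, no replicates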
M5 ag: human M5 muscarinic receptor agonists, primary screen, CHO-K1 cells, Fluo-8 calcium fluorescence; CHO-K1 hM5 cells; 0% DMSO wells, 100% maximal acetylcholine response; activation, % at 3 µM; 360,000 compounds, 0.19% hits;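 active = activation above the run's mean over test compounds plus 3 SD, cut at about 23% in these data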;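 note: signal is peak over basal fluorescence ratio across the kinetic read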
CHRM4 agonist: human M4 muscarinic receptor agonists, primary screen, CHO-K1 cells, Fluo-8 calcium fluorescence; 360,000 compounds, 0.14% hits; Muscarinic acetylcholine receptor M4 (Homo sapiens), P08173; activation, % at 3 µM; AID 624127, 2012; CHO-K1 hM4/Gqi5; vehicle 0%, full acetylcholine response 100%;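 active = activation above the run mean over all test wells plus 3 SD, cut at about 32% in these data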;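 note: peak over basal fluorescence ratio per well then scaled between controls; 0% = DMSO wells and 100% = acetylcholine at EC100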
CHRM4 antagonist: human M4 muscarinic receptor antagonists, primary screen, CHO cells, Fluo-8 calcium fluorescence; 360,000 compounds, 0.73% hits; CHO-hM4 cells, ACh EC80; inhibition, % at 3 µM; Muscarinic acetylcholine receptor M4 (Homo sapiens), P08173;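 active = inhibition above its plate's cutoff, the mean inhibition of sample wells plus 3 SD, cut at about 27% in these data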;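 note: 0% = acetylcholine EC80 with DMSO and 100% = DMSO without agonist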
CHRM5 antagonist: human M5 muscarinic receptor antagonists, primary screen, CHO cells, Fluo-8 calcium fluorescence | CHO-hM5 cells, ACh EC80 | inhibition, % at 3 µM | Muscarinic acetylcholine receptor M5 (Homo sapiens), P08912 | 360,000 compounds, 0.59% hits;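 active = inhibition above a per-plate cutoff, the mean of that plate's test compounds plus 3 SD, cut at about 27% in these data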;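 note: 0% = acetylcholine EC80 with DMSO and 100% = DMSO without agonist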
CHRM4 PAM: human M4 muscarinic receptor positive allosteric modulators, primary screen, CHO-K1 cells, Fluo-8 calcium fluorescence; activation, % at 3 µM; CHO-K1 hM4/Gqi5, ACh EC20; 0% = ACh EC20, 100% = maximal ACh; Muscarinic acetylcholine receptor M4 (Homo sapiens), P08173; 360,000 compounds, 0.4% hits;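 active = activation above its plate's cutoff, the mean activation of sample wells plus 3 SD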
Active calls of the source: *; ! = a repeat was not active. Most compounds without a hit are left out; they make up all but 1.8% or so of the library.

For COCCNC(=O)c1cccc(OC2CCN(Cc3ccc(C(=O)OC)cc3)CC2)c1 the results were CHRM5 PAM -30, M5 ag -24, CHRM4 agonist 0, CHRM4 antagonist 60*, CHRM5 antagonist 25 and CHRM4 PAM -15.
CCC(c1nnnn1C(C)(C)C)N1CCN(C/C=C/c2ccccc2)CC1 (configuration not stated) was read as CHRM5 PAM -2, M5 ag -7, CHRM4 agonist 3, CHRM4 antagonist -13, CHRM5 antagonist 5 and CHRM4 PAM 5.
Screening CCOC(=O)c1cnc2ccc(Cl)cc2c1NCCN(C)C returned CHRM5 PAM 0, M5 ag -2, CHRM4 agonist 4, CHRM4 antagonist 4, CHRM5 antagonist 5 and CHRM4 PAM 27*.
For Cc1cc(C)c2c(n1)sc1c(N3CCN(C)CC3)ncnc12 the results were CHRM5 PAM -1, M5 ag 0, CHRM4 agonist 1, CHRM4 antagonist 17, CHRM5 antagonist 8 and CHRM4 PAM 25.
`N#CC(C#N)=C1C=CC=CN1/C(=C\c1ccco1)C(=O)c1ccc(Br)cc1` gave CHRM5 PAM -8, M5 ag -5, CHRM4 agonist 6, CHRM4 antagonist 69*, CHRM5 antagonist 25 and CHRM4 PAM -14.
CN1CCN(Cc2nc3ccccc3c(=O)n2Cc2nc(-c3ccc4ccccc4c3)cs2)CC1 was read as CHRM5 PAM 7, M5 ag -9, CHRM4 agonist 5, CHRM4 antagonist -2, CHRM5 antagonist 12 and CHRM4 PAM 22*!.
CN1CCN(S(=O)(=O)c2ccc(NC(=O)c3cccc(S(=O)(=O)N4CCCC4)c3)cc2)CC1 was read as CHRM5 PAM -21, M5 ag -6, CHRM4 agonist 1, CHRM4 antagonist 37*, CHRM5 antagonist 29* and CHRM4 PAM -19.
For CN1CCN(C(=S)NC(=O)c2ccc(Cl)cc2)CC1 the results were CHRM5 PAM 17, M5 ag -4, CHRM4 agonist 1, CHRM4 antagonist -16, CHRM5 antagonist -7 and CHRM4 PAM 23*.
For Clc1ccc2c(c1)-c1[nH]ncc1CS2 the results were CHRM5 PAM -1, M5 ag -1, CHRM4 agonist 0, CHRM4 antagonist -3, CHRM5 antagonist 1 and CHRM4 PAM 3.
O=C(C[n+]1cc(-c2ccccc2)n2c1CCC2)N1c2ccccc2Sc2ccccc21 was read as CHRM5 PAM -19, M5 ag -10, CHRM4 agonist 0, CHRM4 antagonist 64*, CHRM5 antagonist 52* and CHRM4 PAM -19.
Screening CC(=O)NS(=O)(=O)c1ccc(NC(=O)CSc2ccc(C)cc2)cc1 returned CHRM5 PAM 3, M5 ag -1, CHRM4 agonist 2, CHRM4 antagonist -12, CHRM5 antagonist -8 and CHRM4 PAM 19*.
For COc1ccc(C(=O)NNC(=O)C2CCN(S(=O)(=O)c3ccc(C)cc3)CC2)cc1 the results were CHRM5 PAM 5, M5 ag -4, CHRM4 agonist 0, CHRM4 antagonist -4, CHRM5 antagonist 8 and CHRM4 PAM 2.
`Cc1ccc(N(C(C)C(=O)NCc2ccncc2)S(C)(=O)=O)cc1C` (configuration not stated) gave CHRM5 PAM 7, M5 ag -1, CHRM4 agonist 0, CHRM4 antagonist -4, CHRM5 antagonist -9 and CHRM4 PAM -6.
CCN(CC)CCCCCCCCOC(=O)c1cc(OC)c(OC)c(OC)c1 was read as CHRM5 PAM -13, M5 ag 0, CHRM4 agonist 7, CHRM4 antagonist 29*, CHRM5 antagonist 2 and CHRM4 PAM -19.
